From the array DNA melting data of Ke et al. (doi:10.1101/2024.01.08.574731)

Tests used:
[1] = melting temperature; fluorescence melt of hairpins on a sequencing array, two-state fit, raised by 9.35 °C to match UV melts; conditions: sodium 0.088 M
Procedure, shortened: (§1)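 Cy3 signals were normalised both to pre-quench Cy3 and to control constructs. They came from library hairpins carrying annealed Cy3 and quencher oligos on a sequenced MiSeq flow cell, imaged in 50 mM Na-HEPES pH 8.0, 25 mM NaCl, in 2.5 °C steps up to 60 °C. Bootstrapped two-state fits gave melting temperature and folding enthalpy, and four replicates were combined by inverse variance. Fitted temperatures were then raised by 9.35 °C to match UV melts.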

[2] = folding enthalpy; higher = less favourable; fluorescence melt of hairpins on a sequencing array, two-state fit; conditions: sodium 0.088 M
Procedure, shortened: as §1

Sequence | Tm [1] [°C] | folding enthalpy [2] [kcal/mol]
GGAACCGAAAGGTTGTCC ((((((....)))..))) | 36.1 | -11.5
GATCCGACTGCGGATC ((((((....)))))) | 56.1 | -48.8
GCCTGGCGAAAGCGTGGC (((..((....))..))) | 58.9 | -24.3
GCCTATCGAAAGATGGGC (((.(((....))).))) | 60.1 | -34.6
GGTGCTCGAAAGAGGACC (((.(((....))).))) | 59.7 | -47.6
GATCTGAAGACAGATC ((((((....)))))) | 44.8 | -27.7
GATCGGAAGACCGATC ((((((....)))))) | 52.8 | -29
GGATTCTCGAAAGAGTCC (((..(((....)))))) | 33.5 | -22.7
CGCGGAACATCCGCG ((((((...)))))) | 69 | -27.5
GATCGAGCTTCGATC ((((((...)))))) | 51.3 | -33.8
GCAATGGGAAACCGTTGC ((((.((....)).)))) | 55 | -43.3
GGCTGCGAAAGCAGTGCC ((((((....)))..))) | 51.7 | -12.1
GCATCGCCGAAAGGCTGC (((..(((....)))))) | 43.4 | -14.1
GGTGACCGAAAGGTACC (((.(((....)))))) | 49 | -21.8
GTTGAAGCGAAAGCTAAC (((..(((....)))))) | 34.3 | -13.5
GGAACGTCGAAAGACTCC (((..(((....)))))) | 32.1 | -11.7
GTAAAGACGAAAGTCTAC (((..(((....)))))) | 29.8 | -11.6
TGCCTGAAAAGGCA (((((....))))) | 59.1 | -17.5
GGCATTGGAAACAGTGCC ((((.((....)).)))) | 52.2 | -43
GTCTCCGAAAGGAGGGAC ((((((....)))..))) | 41.7 | -9.56
GAAGAGACGAAAGTCTTC (((..(((....)))))) | 30.6 | -9.13
GTTCTGGGAAACTGGAAC ((((..(....)..)))) | 34.8 | -31.9
GATCTATCTTTAGATC ((((((....)))))) | 43.1 | -24.1

Sequence | Tm [1] [°C] | folding enthalpy [2] [kcal/mol]
GTAAGCTCGAAAGAGTAC (((..(((....)))))) | 27 | -12.2
GATTTACGAAAGTACATC (((.(((....))).))) | 35.6 | -19.9
GATCTAAGTGTAGATC ((((((....)))))) | 39.3 | -28.5
GCGTTCCTACGC ((((....)))) | 57.9 | -25.2
GTACTAGGAAACCAGTAC (((((.(....).))))) | 36 | -26.9
GCATTGCGAAAGCAACGC ((.((((....)))).)) | 60.4 | -26.7
GCCTTTACGAAAGTAGGC (((..(((....)))))) | 43.5 | -28.7
GGACGCGAAAGCGTATCC ((((((....)))..))) | 37.4 | -9.56
GATCCACGTTTGGATC ((((((....)))))) | 50.5 | -34.6
GATCAAGTTTTTGATC ((((((....)))))) | 45.5 | -36
GATCGTAAAAACGATC ((((((....)))))) | 50.3 | -31.8
CTGTCGAAAGACAG (((((....))))) | 67.5 | -21.3
GATCTTAATAAGATC ((((((...)))))) | 39.8 | -24.4
GAAATGCGAAAGCAGTTC (((.(((....))).))) | 52.4 | -33.5
GCTATCGAAAGATAAAGC ((((((....)))..))) | 33.6 | -23.9
GTAGTCGCGAAAGCGTAC (((..(((....)))))) | 32.9 | -8.28
GTAGATGGAAACATCCAC ((.((((....)))).)) | 30.4 | -16.9
GCCGTGCGAAAGCACCGC ((.((((....)))).)) | 55.8 | -16
GTCCAAGAAATTGGAC ((((((....)))))) | 53 | -26.5
GCCAGGCGAAAGCCTTGC ((.((((....)))).)) | 56.9 | -20
GGAGTAGAAATACTCC ((((((....)))))) | 52 | -32.6
GATCCGGGCTCGGATC ((((((....)))))) | 59.3 | -44.6
GATCACTTCTGTGATC ((((((....)))))) | 58.9 | -38.4

Sequence | Tm [1] [°C] | folding enthalpy [2] [kcal/mol]
GATCAAAACCTTGATC ((((((....)))))) | 44.4 | -32.5
CGACGCGGAAACGCCTCG (((.(((....))).))) | 41.5 | -23.9
GGCACTGGAAACAGCGCC (((.(((....))).))) | 54 | -46.1
GGAAGAGGAAACCCTTCC (((((.(....).))))) | 37.8 | -30.7
GCTTATCGAAAGATGAGC (((.(((....))).))) | 50.6 | -54.6
GGTCGCGAAAGCGGACC ((((((....))).))) | 67.1 | -22.9
GATCTAATCTTAGATC ((((((....)))))) | 43.6 | -35.3
GCCCGCCCGAAAGGGGGC (((..(((....)))))) | 60.2 | -13.2
GCTCTTCGAAAGAACAGC (((.(((....))).))) | 34.7 | -22.2
GATCGTCACACGATC ((((((...)))))) | 57 | -37.8
GCGTCCCGAAAGGGCCGC (((.(((....))).))) | 64.8 | -23.7
GCTGTACGAAAGTAGAGC (((.(((....))).))) | 51.7 | -35.3
GCAATTGGAAACAGTTGC ((((.((....)).)))) | 47 | -33.3
GGTTTTCCGAAAGGAACC (((..(((....)))))) | 31.1 | -12.1
GCACAGCGAAAGCGTTGC (((..((....))..))) | 48.2 | -15.5
GTTTGCGGAAACGCAGAC ((.((((....)))).)) | 51.8 | -24.6
GCCGTGTCGAAAGACGGC (((..(((....)))))) | 58.9 | -31.4
CGCGGACAATCCGCG ((((((...)))))) | 67.7 | -26.4
GGTCCAGGAAACCGGACC (((((.(....).))))) | 53.3 | -38.8
GCTAGAGGAAACTCTGGC ((.((((....)))).)) | 48 | -37.9
GCATACGAAAGTAGATGC ((((((....)))..))) | 41.1 | -27.1
GATCACAATTGTGATC ((((((....)))))) | 56.1 | -41.6
GTCCTCCGAAAGGAGAC (((.(((....)))))) | 47.5 | -15.9

Sequence | Tm [1] [°C] | folding enthalpy [2] [kcal/mol]
GTTGTCGAAAGACAGAAC ((((((....)))..))) | 35.6 | -12.9
GCGTCCGGAAACGGATGC ((.((((....)))).)) | 65.1 | -37.3
GATCCTAGTTAGGATC ((((((....)))))) | 51.7 | -33.7
GCGTTCTGACGC ((((....)))) | 55.3 | -25.1
GGTTGTGGAAACGCAATC (.(((.(....).))).) | 35.7 | -20.6
GAGCACGAAAGTGTACTC ((((((....)))..))) | 37.5 | -15.4
GCCATTGGAAACGATGGC (((((.(....).))))) | 54.1 | -45.8
GATCCGGCCCCGGATC ((((((....)))))) | 61.1 | -47.8
GGCATGGGAAACTATGCC (((((.(....).))))) | 53.6 | -38.9
GGGGTCGAAAGACAGCCC ((((((....)))..))) | 46.2 | -16.6
GATCACGAAAGTGCGATC ((((((....)))..))) | 29.5 | -16.3
GAATGCGAAAGCATTTTC ((((((....)))..))) | 49 | -14.6
GCGTAACCGAAAGGTCGC (((..(((....)))))) | 53 | -34.2
GATCTGAAAACAGATC ((((((....)))))) | 42.8 | -27.5
GCCCACGAAAGTGTGGC ((((((....))).))) | 62.4 | -30.2
GATCATTTTGATGATC ((((((....)))))) | 49.5 | -51.2
GCAACGCGAAAGCGCCGC ((..(((....)))..)) | 40.8 | -9.13
GATCCGGGGCCGGATC ((((((....)))))) | 61 | -41.4
GTTCGAGGAAACTTGAGC (.((.((....)).)).) | 29.9 | -20.3
GATCCGCCCACGGATC ((((((....)))))) | 59.5 | -43.6
GACAAGCGAAAGCTGGTC (((.(((....))).))) | 56.4 | -32.4
GTTAGGTCGAAAGACAAC (((..(((....)))))) | 27.2 | -11.1
GAAGGAGCGAAAGCTTTC (((..(((....)))))) | 28.4 | -9.13
